Data taken from the EternaBench riboswitch data.

Tested on: MS2 coat protein
Assay: apparent Kd, MS2 coat protein; higher = weaker binding; RNA-MaP array; FMN 200 µM where present
How it was run: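 Stalled E. coli RNA polymerase produced the designs on Illumina sequencing-chip clusters. SNAP-549-labelled MS2 coat protein was added from 0.7 or 1.5 nM, doubling to 3 µM, without and then with constant ligand, in 100 mM Tris-HCl pH 7.5, 80 mM KCl, 4 mM MgCl2, BSA, DTT, yeast tRNA and Tween-20. The apparent Kd is the median of filtered per-cluster fits of green signal normalised to red-channel RNA signal and control-cluster median Fmax.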

[1] = designed as: ON switch for flavin mononucleotide, no ligand
[2] = ligand present: flavin mononucleotide, designed as: ON switch for flavin mononucleotide
[3] = designed as: OFF switch for flavin mononucleotide, no ligand
[4] = ligand present: flavin mononucleotide, designed as: OFF switch for flavin mononucleotide

Row | Sequence | apparent Kd [1] | apparent Kd [2] | apparent Kd [3] | apparent Kd [4]
1 | UGGAUCAAUACAGGAUAUGGUGACGCACAUGAGGAUCACCCAUGUCCGCAGCGUGCUAAGCACGCCCAGAAGGGUAUUGAUUCG | 0.722 µM | 0.0694 µM |  | 
2 | AACAGUACAGGAUAUACAUGAGGAUCACCCAUGUGAGAAUUAUGUGGCGUACCACAAAGUAGAAGGGUACUGGA |  |  | 0.0817 µM | 0.308 µM
3 | GGUGAAUGAACAUGAGGAUCACCCAUGUACAGGAAACUGAAUGAGGAUAUCCAUAGCAAAGCUAUGGAGAAGGCAUGGGUCACC | 0.302 µM | 0.0998 µM |  | 
4 | AUAUGAUAGAUAGGAUAUACUAUGGUUGAAGAAGUAGAAGGAUCAAUUGGGAAAUGUACAUGAGGAUCACCCAUGUUAUGGGUU | 0.943 µM | 0.493 µM |  | 
5 | UGCCUGAGGCAAAGCUUUAGGUAUACAUGAGGAUCACCCAUGUAGGAUAUGGUAGGCUUUGCUUACCAGAAGGACAUGUUAAUU |  |  | 0.0198 µM | 0.0546 µM
6 | AUUUACAAGUAAGGAUAUCGGGUAUAGUUAACUCGAGAAGGUACAUGAGGAUCACCCAUGUAGUAGAUACAUAGAACUGUUUUG |  |  | 0.0136 µM | 0.0127 µM
7 | UGACGGAGCUGAGGAUAUACAUGAGGAUCACCCAUGUAAGAUCUCCAGGAAACUGGAGAUCAAAAGUAGAAGGCAGCUCCGUCA |  |  | 0.0154 µM | 0.0234 µM
8 | CCGCCCUGAGGAUAUCCACCCUCAUACAUGAGGAUCACCCAUGUUCACCCUUGGGUUCCCGGAGAAGGCAGUUUUC |  |  | 0.306 µM | 0.521 µM
9 | GUGAAACAUGAGGAUCACCCAUGUGAGGAUAUGUUUUAGUACUGCUGACAGUACAUCUAUAGAAGGCACAAUGG |  |  | 0.0348 µM | 0.0548 µM
10 | UUUGUCUGUGUGAGGAUAUACUUUUUUUGGUUUUUGUAGAAGGCACAUGAGGAUCACCCAUGUAUUUUGUUGUG |  |  | 0.0377 µM | 0.0502 µM
11 | GUACCUUAUGAGAAGGCGAUCAUGAAACAUGAUCGAGGAUAUCAUGUAAACAUGAGGAUCACCCAUGUAUGGGUAUUAUGGUAU | 0.0439 µM | 0.0113 µM |  | 
12 | ACAGGACCAGUCAGGAUAUGCAGGCGAAUCUGCUUGUAGAAGGGACAUGAGGAUCACCCAUGUGCCGUGGGAUU |  |  | 0.0196 µM | 0.0314 µM
13 | CAGUACUGAGGAUAUACAUGAGGAUCACCCAUGUGUUCCAGGUAGGAAACUAGCAAAAGUAGAAGGCAGUACUG |  |  | 0.019 µM | 0.127 µM
14 | CCACCCUGAGGAUAUCCACCCUGAUACAUGAGGAUCACCCAUGUUAAUGCCUGAGUUCCCGGAGAAGGCAGAUUCC |  |  | 0.0405 µM | 0.0347 µM
15 | ACAUCGACAGGAUAUACGUGAGUGGAAAAAGUGUAUCCACUACAUGAGGAUCACCCAUGUAGAAGGGUCGAUGA |  |  | 0.0185 µM | 0.0198 µM
16 | AGUUGUUCAGGAUAUGGUGUGUUAUACAUGAGGAUCACCCAUGUGGGUCCUGGUUUGGCCUCAGAAGGGAAUGUUA |  |  | 0.476 µM | 0.449 µM
17 | AAGAAUCAAGGAUAUGCAUGAUACGACAUGAGGAUCACCCAUGUCCUCAUGCGUAUCCUUGCAGAAGGUGAGUAUA |  |  | 0.0138 µM | 0.0171 µM
18 | AAUAAUUAGUAAGGAUAUACUAGUGGUUAGCUUGUAGAAGGUACAGUCUUAUGUAUAACAAAUUAACAUGAGGAUCACCCAUGU | 0.0106 µM | 0.00819 µM |  | 
19 | GUAGCAUACCGAGGAUAUUCAUAUAGGAAACAAACAUGAGGAUCACCCAUGUGGCGAAAGCCUUGGGAGAAGGCGGAAUGCUAC | 0.115 µM | 0.0211 µM |  | 
20 | CGAUACAUGAGGGUCUCCCAUGACAUGAGGAUCACCCAUGUGCAGGAUAUACGUGUGAUGGUAUAGUAGAAGGGCACUCUAUGU |  |  | 0.0293 µM | 0.0369 µM
21 | AGUACGUCAGGAUAUCUGAUGUCUAACUUCGGUUAGACAUCAGAGAAGGGACAUGAGGAUCACCCAUGUACAAA |  |  | 0.0418 µM | 0.0369 µM
22 | AAUGAUUGAUUCCACUUAUACAUGAGGAUCACCCAUGUUAUCGAGGAUAUGCAUUAGAGUGUUUAGCAGAAGGCGAUGUAAUUG |  |  | 0.00782 µM | 0.025 µM
23 | CUUAUGUGAGGAUAUGGUGUUGAUCACAGGAAAAAGAUUCUCCAGAAGGCACAUGAGGAUCACCCAUGUAGUGA |  |  | 0.145 µM | 0.09 µM
24 | CUGAGUAGUCAGGAUAUGCUGUACAAAAGUACAGCAGAAGGGAUUACAUGAGGAUCACCCAUGUUGUCUUCAUG |  |  | 0.16 µM | 0.316 µM

Row | Sequence | apparent Kd [1] | apparent Kd [2] | apparent Kd [3] | apparent Kd [4]
25 | UUUUAACAUGAGGAUCACCCAUGUGAGGAUAUCGAAAUUUAUAUUAAUAUUUAUAAAUCGAGAAGGCACAUUUU |  |  | 0.135 µM | 0.124 µM
26 | AUCUUGUCAGGAUAUCUGACAAGUGACGAAAGUCACAGUUCAGAGAAGGUACAUGAGGAUCACCCAUGUAGAAC |  |  | 0.0194 µM | 0.0192 µM
27 | AAACAUGUCCGAGGAUAUCUGAGAUCACUUUCAAGAGAAGGCGGACAUGAGGAUCACCCAUGUCUCUCCUCAUCAACUCCAAAU |  |  | 0.00801 µM | 0.0419 µM
28 | AGUGUGUGGCAGGAUAUGCGAUUUGUCGGUGAAGCAGAAGGGUCUACAUGAGGAUCACCCAUGUGUGCGGUUGA |  |  | 0.141 µM | 0.381 µM
29 | GGAUAGGACAGAGGAUAUACGUGCUAGAGAUACUAGUAAAAUUUCCUCACAUGAGGAUCACCCAUGUAGAAGGCUGUCCUAUCG |  |  | 0.0361 µM | 0.684 µM
30 | CCGGCUGCUGUGAGGAUAUGCCUGUGGGUGCGUGGGUAGAAGGCACAUGAGGAUCACCCAUGUCCUGCGGGCCC |  |  | 0.123 µM | 0.0818 µM
31 | UUUUAACAUGAGGAUCACCCAUGUGAGGAUAUCGAAAUUUAUAUUAAUAUUAUUUAUUCGAGAAGGCACAUUUU |  |  | 0.12 µM | 0.145 µM
32 | UGCUGGGAGUCAGGAUAUACGUGGUAUGCUGAGCACAUGAGGAUCACCCAUGUAGAAGGGAUUCCGCGGUGAGAUUCCGAAACA |  |  | 0.00603 µM | 0.00662 µM
33 | GCGCUUAUACAGAAGGCCAUAUACAUGAGGAUCACCCAUGUUACAUGGUGGAGGAUAUGUUAUUUAUUACAGGUAGAUGAGCGC | 0.00471 µM | 0.00532 µM |  | 
34 | GAUACGUCAGGAUAUCUGAUGUCUAACUUCGGUUAGACAUCAGAGAAGGGACAUGAGGAUCACCCAUGUAUCAG |  |  | 0.0504 µM | 0.0612 µM
35 | CAGCGAAAGCUGAAUCUGUAGAGAGAGGAUAUACAAGAAUAAGUCCAUACAUGAGGAUCACCCAUGUAGAAGGCUCUCUACAGU |  |  | 0.00728 µM | 0.0254 µM
36 | AAUUUACAUGAGGAUCACCCAUGUGAGGAUAUAUAUAUAUGCUUGUUAUUGCGUGUGUGUAGAAGGCGCGUGAU |  |  | 0.0211 µM | 0.021 µM
37 | GCGUGAUUGUAGAAGGUACAUGAAAAUAUUUAAUACCUCAAGUAACAUGAGGAUCACCCAUGUAGUAAGGAUAUACAUAUACGC | 0.095 µM | 0.0568 µM |  | 
38 | UCGACCAGCGCAACUCGAACAUGAGGAUCACCCAUGUACUCCAGAAGGCCGCCCAAGUACGGAGUGGAGGAUAUGGAGGUUCUC | 0.0569 µM | 0.0861 µM |  | 
39 | GUCAGCUCGUGAGGAUAUACAUGUGCUGGAUACAGCAUUAAAUUUUUCACAUGAGGAUCACCCAUGUAGAAGGCACGAGCUGAU |  |  | 0.0192 µM | 0.0496 µM
40 | CGGAUUAUGUGAGGAUAUAAUCGUUUCCAUUGAUUAGAAGGCACAUGAGGAUCACCCAUGUGGCAUGUAAUGCCAUGUGACGCU |  |  | 0.442 µM | 0.0413 µM
41 | GAGUAGUUGAAAGGAUAUUGAUUAUUGUAGGAUCAAGAAGGUUCUAACAUGAGGAUCACCCAUGUAGGACUAUUCCUGUGUAUC | 0.013 µM | 0.0108 µM |  | 
42 | UCAUACAUGACAUGACAUGACAUGAGGAUCACCCAUGUUUACAAGGAUAUGUUGAUGAAACAUCAACAGAAGGUGUAUUGGACU |  |  | 0.0518 µM | 0.172 µM
43 | GUGCGGUAGGAGAAGGACGGAGGCUUCUUUUCAUACAUGAGGAUCACCCAUGUAGGAUAUCCUACCUCACGCGGCCUCCUUCUG |  |  | 0.00477 µM | 0.00499 µM
44 | UGCGUUUGAGGAUAUACGUAGAAUUAGAUUCAUGUAAAACUACAUGAGGAUCACCCAUGUAGAAGGCAAGCGCU |  |  | 0.0177 µM | 0.0794 µM
45 | AUUUAUAAGUAAGGAUAUCGGUUAUAUUUAAUUCGAGAAGGUACAUGAGGAUCACCCAUGUAAUAAAUAAAUAAAAUUUUUUUU |  |  | 0.0364 µM | 0.0287 µM
46 | GUAGUGCUCAUAGGAUAUCGGGAGCAACGUAGACAGGUUGCACAUGAGGAUCACCCAUGUAAAGUCGAGAAGGGUGAUCACGCC | 0.599 µM | 0.177 µM |  | 
47 | GUAGCUAUCGCAGGAUAUCCUCAGGCGAAAGCCACAUGAGGAUCACCCAUGUAUAUAAAGAAUAUGGAGAAGGGCGAUAGCUAC | 1.67 µM | 0.185 µM |  | 
48 | UCAUUUCAGUAAGGAUAUUAAAUCAUGACGAUACAUGAGGAUCACCCAUGUUAAGAAGGUACUAAUACAAAUAAUGCAUUGUUC |  |  | 0.0128 µM | 0.0111 µM
